According to ChEMBL document CHEMBL3745670, “Synthesis and biological evaluation of novel lipoamino acid derivatives” (Bioorg Med Chem Lett, 2016):
Converted amounts (≈) assume the structure as drawn.

The compounds below were run on Candida albicans (assay: Antifungal activity against Candida albicans MTCC 3018 after 24 hrs by well diffusion assay). Conditions: MTCC 3018, 24 h.
Type: functional
In short: (§1)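 Well diffusion screen against Candida and related fungal strains. Read-out is MIC in µg/mL, with miconazole as the reference drug.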

Structure (SMILES) | MFC [µg/mL] | MIC [µg/mL]
CCCCCCCCC(CCCCCCCCC(=O)OC)SCC(=O)N[C@@H](C)C(=O)OC (stereo not given in full) | 31.2 (≈ 65.9 µM) | 15.6 (≈ 32.9 µM)

Each compound was assayed on Staphylococcus aureus (assay: Antibiofilm activity against Staphylococcus aureus MLS-16 MTCC 2940 after 24 hrs by crystal violet staining based method). Conditions: MLS-16 MTCC 2940, 24 h.
Type: functional, organism-based
In short: (§2)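 Biofilm inhibition was tested on the four Gram-positive strains, using crystal violet staining.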

Structure (SMILES) | IC50 [µM]
CCCCCCCCC(CCCCCCCCC(=O)OC)SCC(=O)N[C@@H](C)C(=O)OC (stereo not given in full) | 3.2

Each compound was assayed on Candida albicans (assay: Antifungal activity against Candida albicans MTCC 3958 after 24 hrs by well diffusion assay). Conditions: MTCC 3958, 24 h.
Type: functional
In short: as §1

Structure (SMILES) | MFC [µg/mL] | MIC [µg/mL]
CCCCCCCCC(CCCCCCCCC(=O)OC)SCC(=O)N[C@@H](C)C(=O)OC (stereo not given in full) | 15.6 (≈ 32.9 µM) | 7.8 (≈ 16.5 µM)

Each compound was assayed on Candida albicans (assay: Antifungal activity against Candida albicans MTCC 227 after 24 hrs by well diffusion assay). Conditions: MTCC 227, 24 h.
Type: functional
In short: as §1

Structure (SMILES) | MFC [µg/mL] | MIC [µg/mL]
CCCCCCCCC(CCCCCCCCC(=O)OC)SCC(=O)N[C@@H](C)C(=O)OC (stereo not given in full) | 31.2 (≈ 65.9 µM) | 15.6 (≈ 32.9 µM)

What follows are compounds tested on Pseudomonas aeruginosa (assay: Antibacterial activity against Pseudomonas aeruginosa MTCC 2453 after 24 hrs by well diffusion assay). Conditions: MTCC 2453, 24 h.
Type: functional

Structure (SMILES) | MIC [µg/mL]
CCCCCCCCC(CCCCCCCCC(=O)OC)SCC(=O)N[C@@H](C)C(=O)OC (stereo not given in full) | > 125

These compounds were tested on Micrococcus luteus (assay: Antibacterial activity against Micrococcus luteus MTCC 2470 after 24 hrs by well diffusion assay). Conditions: MTCC 2470, 24 h.
Type: functional

Structure (SMILES) | MIC [µg/mL]
CCCCCCCCC(CCCCCCCCC(=O)OC)SCC(=O)N[C@@H](C)C(=O)OC (stereo not given in full) | 7.8 (≈ 16.5 µM)

These compounds were tested on Staphylococcus aureus (assay: Antibacterial activity against Staphylococcus aureus MTCC 96 after 24 hrs by well diffusion assay). Conditions: MTCC 96, 24 h.
Type: functional

Structure (SMILES) | MIC [µg/mL]
CCCCCCCCC(CCCCCCCCC(=O)OC)SCC(=O)N[C@@H](C)C(=O)OC (stereo not given in full) | 15.6 (≈ 32.9 µM)

Each compound was assayed on Candida albicans (assay: Antifungal activity against Candida albicans MTCC 183 after 24 hrs by well diffusion assay). Conditions: MTCC 183, 24 h.
Type: functional
In short: as §1

Structure (SMILES) | MFC [µg/mL] | MIC [µg/mL]
CCCCCCCCC(CCCCCCCCC(=O)OC)SCC(=O)N[C@@H](C)C(=O)OC (stereo not given in full) | 15.6 (≈ 32.9 µM) | 7.8 (≈ 16.5 µM)

What follows are compounds tested on Escherichia coli (assay: Antibacterial activity against Escherichia coli MTCC 739 after 24 hrs by well diffusion assay). Conditions: MTCC 739, 24 h.
Type: functional

Structure (SMILES) | MIC [µg/mL]
CCCCCCCCC(CCCCCCCCC(=O)OC)SCC(=O)N[C@@H](C)C(=O)OC (stereo not given in full) | > 125

What follows are compounds tested on HepG2 (assay: Cytotoxicity against human HepG2 cells by MTT assay). Conditions: not given.
Type: functional, cell-based

Structure (SMILES) | IC50 [µM]
CCCCCCCCC(CCCCCCCCC(=O)OC)SCC(=O)N[C@@H](C)C(=O)OC (stereo not given in full) | 102

Each compound was assayed on Pichia sporocuriosa (assay: Antifungal activity against Issatchenkia hanoiensis MTCC 4755 after 24 hrs by well diffusion assay). Conditions: MTCC 4755, 24 h.
Type: functional
In short: as §1

Structure (SMILES) | MFC [µg/mL] | MIC [µg/mL]
CCCCCCCCC(CCCCCCCCC(=O)OC)SCC(=O)N[C@@H](C)C(=O)OC (stereo not given in full) | 31.2 (≈ 65.9 µM) | 15.6 (≈ 32.9 µM)

The compounds below were run on Candida parapsilosis (assay: Inhibition of ergosterol biosynthesis in Candida parapsilosis MTCC 1744 assessed as mean ergosterol content at 16 ug/ml after 20 hrs by spectrophotometric analysis (Rvb=1.62 +/- 0.08 ug/ml)). Conditions: not given.
Type: functional

Structure (SMILES) | Activity [µg/mL]
CCCCCCCCC(CCCCCCCCC(=O)OC)SCC(=O)N[C@@H](C)C(=O)OC (stereo not given in full) | 0.11

The compounds below were run on Nakaseomyces glabratus (assay: Antifungal activity against Candida glabrata MTCC 3019 after 24 hrs by well diffusion assay). Conditions: MTCC 3019, 24 h.
Type: functional
In short: as §1

Structure (SMILES) | MFC [µg/mL] | MIC [µg/mL]
CCCCCCCCC(CCCCCCCCC(=O)OC)SCC(=O)N[C@@H](C)C(=O)OC (stereo not given in full) | 31.2 (≈ 65.9 µM) | 31.2 (≈ 65.9 µM)

The compounds below were run on Staphylococcus aureus (assay: Antibiofilm activity against Staphylococcus aureus MTCC 96 after 24 hrs by crystal violet staining based method). Conditions: MTCC 96, 24 h.
Type: functional, organism-based
In short: as §2

Structure (SMILES) | IC50 [µM]
CCCCCCCCC(CCCCCCCCC(=O)OC)SCC(=O)N[C@@H](C)C(=O)OC (stereo not given in full) | 9.3

These compounds were tested on Pichia kudriavzevii (assay: Antifungal activity against Pichia kudriavzevii MTCC 3020 after 24 hrs by well diffusion assay). Conditions: MTCC 3020, 24 h.
Type: functional
In short: as §1

Structure (SMILES) | MFC [µg/mL] | MIC [µg/mL]
CCCCCCCCC(CCCCCCCCC(=O)OC)SCC(=O)N[C@@H](C)C(=O)OC (stereo not given in full) | 15.6 (≈ 32.9 µM) | 15.6 (≈ 32.9 µM)

Each compound was assayed on Candida parapsilosis (assay: Antifungal activity against Candida parapsilosis MTCC 1744 after 24 hrs by well diffusion assay). Conditions: Lodderomyces parapsilosis, MTCC 1744, 24 h.
Type: functional
In short: as §1

Structure (SMILES) | MFC [µg/mL] | MIC [µg/mL]
CCCCCCCCC(CCCCCCCCC(=O)OC)SCC(=O)N[C@@H](C)C(=O)OC (stereo not given in full) | 7.8 (≈ 16.5 µM) | 7.8 (≈ 16.5 µM)

What follows are compounds tested on Bacillus subtilis (assay: Antibacterial activity against Bacillus subtilis MTCC 121 after 24 hrs by well diffusion assay). Conditions: MTCC 121, 24 h.
Type: functional

Structure (SMILES) | MIC [µg/mL]
CCCCCCCCC(CCCCCCCCC(=O)OC)SCC(=O)N[C@@H](C)C(=O)OC (stereo not given in full) | 3.9 (≈ 8.23 µM)
